Source: PubChem BioAssay AID623913 (Johns Hopkins Ion Channel Center, 2012)
Activity calls are given as the source filed them.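 The calls were made as follows: active = KCNQ2 potassium channel blocked by over 30% at some tested dose, with a dose response curve fitted; inactive = no blocking at any dose, or no fitted curve.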

Target: Potassium voltage-gated channel subfamily KQT member 2 (Rattus norvegicus) (UniProt O88943)
Assay: KCNQ2 channel inhibition, SAR follow-up, selectivity assay for KCNK9 inhibitor project, cell-based, FluxOR thallium flux, concentration-response, set 4 (AID 623913)
Conditions: KCNQ2 cells, FluxOR thallium flux fluorescence; for thallium flux ratio, lower = inhibition: at 30 µM (top of the series)
Summary of the method: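 Material – CHO cells expressing rat KCNQ2 potassium channel · Probe or stimulus – K+/Tl+ stimulus buffer (5x stock K2SO4 plus Tl2SO4) · Times – dye 90 min, compounds 20 min, room temperature · Technique – FluxOR thallium flux fluorescence, kinetic read · Controls – XE-991 as KCNQ2 inhibitor control · Replication – at least duplicate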

Sequence of Potassium voltage-gated channel subfamily KQT member 2 (Rattus norvegicus) (O88943 whole entry, looked up): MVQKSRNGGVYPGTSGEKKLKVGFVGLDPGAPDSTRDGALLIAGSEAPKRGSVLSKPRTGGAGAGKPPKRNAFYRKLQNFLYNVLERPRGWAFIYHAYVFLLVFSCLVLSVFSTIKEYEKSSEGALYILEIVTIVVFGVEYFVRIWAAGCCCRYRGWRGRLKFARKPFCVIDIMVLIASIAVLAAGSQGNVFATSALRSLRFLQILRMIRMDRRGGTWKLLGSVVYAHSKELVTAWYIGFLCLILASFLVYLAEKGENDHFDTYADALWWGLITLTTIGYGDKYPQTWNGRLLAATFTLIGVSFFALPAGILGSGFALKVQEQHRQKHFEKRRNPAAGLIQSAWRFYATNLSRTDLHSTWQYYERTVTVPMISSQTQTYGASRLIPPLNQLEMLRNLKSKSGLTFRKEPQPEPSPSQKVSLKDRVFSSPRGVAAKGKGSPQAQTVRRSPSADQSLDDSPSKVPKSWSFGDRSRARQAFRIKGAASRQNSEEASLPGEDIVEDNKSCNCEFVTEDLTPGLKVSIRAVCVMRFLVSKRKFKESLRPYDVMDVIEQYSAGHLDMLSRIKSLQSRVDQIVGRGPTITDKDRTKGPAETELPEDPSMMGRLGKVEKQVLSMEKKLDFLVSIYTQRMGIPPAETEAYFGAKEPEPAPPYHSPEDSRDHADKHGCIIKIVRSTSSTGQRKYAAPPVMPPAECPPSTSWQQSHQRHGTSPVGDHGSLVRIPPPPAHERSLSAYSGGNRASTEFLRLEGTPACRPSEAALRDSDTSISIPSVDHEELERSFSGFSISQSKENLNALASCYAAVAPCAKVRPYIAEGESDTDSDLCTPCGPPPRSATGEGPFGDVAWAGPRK

Row | SMILES | thallium flux ratio, lower = inhibition | IC50 [µM]
1 | CCCC(=O)C1CCN(c2ncnc3c2CN(C(=O)c2ccc(-c4ccccc4)cc2)CC3)CC1 | inactive | –
2 | C[C@H]([C@@H]1CC2CC[C@H]1C2)n1c(-c2ccco2)n[nH]c1=S | inactive | –
3 | C[C@@H]([C@@H]1CC2CC[C@H]1C2)n1c(-c2ccco2)n[nH]c1=S | inactive | –
4 | COc1cccc(-c2n[nH]c(=S)n2[C@H](C)C2CCCCC2)c1 | inactive | –
5 | C[C@H](C1CCCCC1)n1c(-c2ccccc2F)n[nH]c1=S | inactive | –
6 | CC(C1CC2CCC1C2)n1c(-c2ccco2)nn(CCc2ccncc2)c1=S (stereo not given) | inactive | –
7 | CC(C1C[C@H]2CCC1C2)n1c(-c2ccsc2)n[nH]c1=S (stereo not given in full) | inactive | –
8 | C[C@@H]([C@@H]1CC2CC[C@H]1C2)n1c(-c2ccsc2)n[nH]c1=S | inactive | –
9 | CC([C@@H]1CC2CC[C@H]1C2)n1c(-c2ccsc2)n[nH]c1=S (stereo not given in full) | inactive | –
10 | CC(C1CC2CCC1C2)n1c(N)nnc1-c1ccco1 (stereo not given) | inactive | –
11 | CC(C1CC2CCC1C2)n1c(SCC(=O)N2CCN(C)CC2)nnc1-c1ccco1 (stereo not given) | inactive | –
12 | C[C@H]([C@@H]1CC2CC[C@H]1C2)n1c(-c2ccccc2F)n[nH]c1=S | inactive | –
13 | COc1cccc(CCSc2nnc(-c3ccco3)n2C(C)C2CC3CCC2C3)c1 (stereo not given) | inactive | –
14 | CC(C1CCN(C)CC1)n1c(-c2ccco2)n[nH]c1=S (stereo not given) | inactive | –

Next, values leading:

Row | thallium flux ratio, lower = inhibition | IC50 [µM] | SMILES
15 | inactive | – | CC(C1CC2CCC1C2)n1c(SCCc2cccc(O)c2)nnc1-c1ccco1 (stereo not given)
16 | inactive | – | COc1cccc(-c2n[nH]c(=S)n2[C@H](C)[C@@H]2CC3CC[C@H]2C3)c1
17 | inactive | – | C[C@H](C1CCCCC1)n1c(-c2ccsc2)n[nH]c1=S
18 | inactive | – | COc1cccc(-c2nnc(SSc3nnc(-c4cccc(OC)c4)n3C(C)C3CC4CCC3C4)n2C(C)C2CC3CCC2C3)c1 (stereo not given)
19 | – | 11.1 | COc1ccc(C(=O)CCSc2nnc(-c3ccco3)n2C(C)C2CC3CCC2C3)cc1OC (stereo not given)
20 | inactive | – | C[C@H]([C@@H]1CC2CC[C@H]1C2)n1c(-c2ccsc2)n[nH]c1=S
21 | inactive | – | COc1ccc(NC(=O)CSc2nnc(-c3ccco3)n2C(C)C2CC3CCC2C3)cc1OC (stereo not given)
22 | inactive | – | CC(C1CC2CCC1C2)n1c(SCCc2ccccn2)nnc1-c1ccco1 (stereo not given)
23 | inactive | – | CC(C1CC2CCC1C2)n1c(SCCN2CCOCC2)nnc1-c1ccco1 (stereo not given)
24 | inactive | – | COc1ccc(CC(=O)NCc2ccccc2-c2ccccc2C(=O)NCc2ccc(F)cc2F)cc1
25 | inactive | – | COc1ccc(CSc2nnc(-c3ccco3)n2C(C)C2CC3CCC2C3)cc1OC (stereo not given)
